Test results: ChEMBL document CHEMBL1121738, “Mesoionic purinone analogues as inhibitors of cyclic-AMP phosphodiesterase: a comparison of several ring systems” (J Med Chem, 1981)

Legend:
[1] = species: Bos taurus; test: Inhibition of bovine heart phosphodiesterase at 1000 uM using 1 uM cyclic-AMP
Method in brief: (§1)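 Percent inhibition of commercial bovine heart phosphodiesterase at the single stated inhibitor concentration, measured by the Klee method with 1 μM cyclic-AMP substrate. Some compounds were dissolved in 95% ethanol, giving 2.5% final ethanol, before dilution with buffer.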

[2] = Inhibitory activity against phosphodiesterase using 1 uM cyclic-AMP as substrate in bovine heart; parameters: species or system Bos taurus; conditions: read-out: I50
Method in brief: (§2)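 Commercial bovine heart phosphodiesterase assayed by the Klee method with 1 μM cyclic-AMP substrate. Poorly soluble inhibitors were predissolved in 95% ethanol, giving 2.5% ethanol final. I50 was taken from a plot of V0/V against inhibitor concentration as the concentration where V0/V = 2. Five concentrations spanning 25–75% inhibition were used, and each I50 was repeated at least three times; ± standard error.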

[3] = species: Bos taurus; test: Relative potency of compound to that of theophylline against phosphodiesterase from bovine heart
Method in brief: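 Klee-method assay of commercial bovine heart phosphodiesterase with 1 μM cyclic-AMP; some inhibitors were dissolved in 95% ethanol (2.5% final). I50 came from V0/V versus concentration plots (V0/V = 2), using five concentrations and at least three repeats. Each value is expressed relative to the I50 of a theophylline control (= 1.0) run with or without ethanol to match.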

[4] = Inhibition of bovine heart phosphodiesterase using 1 uM cyclic-AMP with ethanol; parameters: species or system Bos taurus; conditions: read-out: I50
Method in brief: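 Commercial bovine heart PDE, assayed by the Klee method with 1 μM cyclic-AMP substrate. Inhibitors were dissolved in 95% ethanol and diluted with buffer to 2.5% ethanol final. V0/V was plotted against inhibitor concentration, and I50 was taken where V0/V = 2. Five inhibitor concentrations spanning 25-75% inhibition were used, each I50 was run at least three times, and values are expressed relative to an ethanol-containing theophylline control (= 1.0) ± standard error.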

[5] = Inhibition of bovine heart phosphodiesterase using 1 uM cyclic-AMP (Insoluble); parameters: species or system Bos taurus; method in brief: as §2
[6] = species: Bos taurus; test: Inhibition of bovine heart phosphodiesterase at 2000 uM using 1 uM cyclic-AMP; method in brief: as §1
[7] = species: Bos taurus; test: Inhibition of bovine heart phosphodiesterase at 3000 uM using 1 uM cyclic-AMP
Method in brief: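 Commercial bovine heart cyclic-AMP phosphodiesterase assayed by the Klee method with 1 μM cyclic-AMP substrate. Poorly soluble compounds were dissolved in 95% ethanol (2.5% final) before dilution with buffer. Activity is read as percent inhibition at a single inhibitor concentration.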

[8] = species: Bos taurus; test: Inhibition of bovine heart phosphodiesterase using 1 uM cyclic-AMP; method in brief: as §2
[9] = species: Bos taurus; test: Inhibition of bovine heart phosphodiesterase at 1500 uM using 1 uM cyclic-AMP; method in brief: as §1

| IC50 [2] [µM] | Relative potency [3] | Compound | also measured |
| --- | --- | --- | --- |
|  |  | O=C1CC(=O)[N+](c2ccccc2)=C2SC=CN12 | inhibition [1]: < 40% |
|  |  | CCC1C(=O)N2C=CSC2=[N+](c2ccccc2)C1=O (centres undefined) | inhibition [1]: < 40% |
| 319 | 0.9 | CC1C(=O)N2C=CSC2=[N+](CC2CC2)C1=O (centres undefined) |  |
| 13 | 31.7 | CCC1C(=O)N2C=CSC2=[N+](Cc2ccc(-c3ccccc3)cc2)C1=O (centres undefined) |  |
| 1390 | 0.2 | CCC1C(=O)N2CCSC2=[N+](CC2CC2)C1=O (centres undefined) |  |
| 532 | 0.7 | COc1ccc(C[N+]2=C3SC=CN3C(=O)C(C)C2=O)cc1 (centres undefined) |  |
| 988 | 0.3 | CC[N+]1=C2SC=CN2C(=O)CC1=O |  |
| 261 | 1.6 | CCC1C(=O)N2C=CSC2=[N+](Cc2ccc3c(c2)OCO3)C1=O (centres undefined) |  |
| 495 | 0.6 | O=C1CC(=O)[N+](CC2CC2)=C2SC=CN12 |  |
|  |  | CCC1C(=O)N=C2SC=CN2C1=O (centres undefined) | I50 [5]: Insoluble |
| 430 | 0.9 | CCC1C(=O)N2C=CSC2=[N+](Cc2ccccc2)C1=O (centres undefined) |  |
| 396 | 0.7 | CCC1C(=O)N2C=CSC2=[N+](CC2CC2)C1=O (centres undefined) |  |
| 1710 | 0.2 | CCCC1C(=O)N2N=CN(C)C2=[N+](C)C1=O (centres undefined) |  |
|  |  | CC1C(=O)N(C)C2SC=CN2C1=O (centres undefined) | inhibition [1]: < 40% |
|  |  | CCC1C(=O)N=C2N=CC=CN2C1=O (centres undefined) | inhibition [6]: 22% |
| 1260 | 0.2 | CC1C(=O)N2CCSC2=[N+](CC2CC2)C1=O (centres undefined) |  |
| 210 | 2 | CCC1C(=O)N2C=CC=CC2=[N+](CC2CCCCC2)C1=O (centres undefined) |  |
| 323 | 1.3 | CCC1C(=O)N2C=CSC2=[N+](Cc2cc(OC)cc(OC)c2)C1=O (centres undefined) |  |
| 305 | 1.4 | CCC1C(=O)N2C=CSC2=[N+](Cc2ccccc2Cl)C1=O (centres undefined) |  |
|  |  | CCC1C(=O)N(C)C2SC=CN2C1=O (centres undefined) | inhibition [1]: < 40% |
| 1670 | 0.2 | CCC1C(=O)N2C=CC=NC2=[N+](C)C1=O (centres undefined) |  |
| 555 | 0.7 | CCC1C(=O)N2N=CSC2=[N+](CC)C1=O (centres undefined) |  |
| 52 | 7.9 | CC[N+]1=C2SC=NN2C(=O)C(Cc2ccccc2)C1=O (centres undefined) |  |

| IC50 [2] [µM] | Relative potency [3] | Compound | also measured |
| --- | --- | --- | --- |
|  |  | CC[N+]1=C2N(C)C=CN2C(=O)C(C)C1=O (centres undefined) | inhibition [7]: < 30% |
| 774 | 0.5 | CC[N+]1=C2SC=NN2C(=O)CC1=O |  |
|  |  | CN1C=NN2C(=O)CC(=O)[N+](C)=C12 | inhibition [6]: < 30% |
| 127 | 3.2 | CCC1C(=O)N2C=Cc3ccccc3C2=[N+](CC)C1=O (centres undefined) |  |
| 1160 | 0.4 | CC[N+]1=C2SC=NN2C(=O)C(C)C1=O (centres undefined) |  |
| 208 | 2 | CCC1C(=O)N2C=CSC2=[N+](Cc2cccc(Cl)c2)C1=O (centres undefined) |  |
| 308 | 1.3 | O=C1CC(=O)[n+]2ccsc2N1Cc1cccc(Cl)c1 |  |
|  |  | CCC1C(=O)N2C=CN(C)C2=[N+](CC)C1=O (centres undefined) | inhibition [7]: < 30% |
|  |  | C[N+]1=C2SC=CN2C(=O)CC1=O | inhibition [1]: < 40% |
| 191 | 2.2 | CC1C(=O)N2N=CSC2=[N+](Cc2ccccc2)C1=O (centres undefined) |  |
|  |  | CC1C(=O)N2C=CSC2=[N+](c2ccccc2)C1=O (centres undefined) | inhibition [1]: < 40% |
|  |  | CCC1C(=O)N2CCSC2=[N+](CC)C1=O (centres undefined) | inhibition [8]: 38% |
| 858 | 0.3 | CCC1C(=O)N(CC)c2scc[n+]2C1=O (centres undefined) |  |
|  |  | CCC1C(=O)N=C2SC=NN2C1=O (centres undefined) | I50 [5]: Insoluble |
| 2050 | 0.1 | O=C1CC(=O)[N+](CC2CC2)=C2SCCN12 |  |
| 1100 | 0.4 | C[N+]1=C2SC=NN2C(=O)CC1=O |  |
| 191 | 2.2 | CCC1C(=O)N2C=CSC2=[N+](Cc2ccc(Cl)cc2)C1=O (centres undefined) |  |
| 498 | 0.6 | CCC1C(=O)N2C=CSC2=[N+](CC(C)C)C1=O (centres undefined) |  |
| 168 | 2.5 | CC[N+]1=C2SC=CN2C(=O)C(Cc2ccccc2)C1=O (centres undefined) |  |
| 951 | 0.3 | CC[N+]1=C2SC=CN2C(=O)C(C)C1=O (centres undefined) |  |
|  |  | CCC1C(=O)N2N=CN(C)C2=[N+](C)C1=O (centres undefined) | inhibition [6]: < 30% |
|  |  | CC1C(=O)N2N=CN(C)C2=[N+](C)C1=O (centres undefined) | inhibition [6]: < 30% |
|  |  | CCC1C(=O)N2CCSC2=[N+](CC(C)C)C1=O (centres undefined) | inhibition [9]: 39% |

| Compound | IC50 [2] [µM] | Relative potency [3] | also measured |
| --- | --- | --- | --- |
| Cn1c(=O)c2nc[nH]c2n(C)c1=O [THEOPHYLLINE] | 286 |  | IC50 [4]: 412 µM |
| Cn1c(=O)c2[nH]cnc2n(C)c1=O |  | 1 |  |
